Assay results: ChEMBL document CHEMBL5705890, “Antitumor activity of an allosteric inhibitor of centromere-associated protein-E” (Proc Natl Acad Sci U S A, 2010)
pIC50: −log10 of the molar value.

Assays:
[1] = test system: SNU-387; experiment: Anticancer activity against human SNU-387 cells assessed as cell growth inhibition measured after 72 hrs by DAPI staining based analysis; type: functional
[2] = test system: SCC-4; experiment: Anticancer activity against human SCC-4 cells assessed as cell doubling measured for 72 hrs by DAPI staining based analysis; type: functional
[3] = test system: G-401; experiment: Anticancer activity against human G-401 cells assessed as cell doubling measured for 72 hrs by DAPI staining based analysis; type: functional
[4] = test system: RD; experiment: Anticancer activity against human RD cells assessed as cell doubling measured for 72 hrs by DAPI staining based analysis; type: functional
[5] = test system: SK-MEL-28; experiment: Anticancer activity against human SK-MEL-28 cells assessed as cell growth inhibition measured after 72 hrs by DAPI staining based analysis; type: functional
[6] = test system: HepG2; experiment: Anticancer activity against human HepG2 cells assessed as cell growth inhibition measured after 72 hrs by DAPI staining based analysis; type: functional
[7] = test system: BE(2)-C; experiment: Anticancer activity against human BE2C cells assessed as cell doubling measured for 72 hrs by DAPI staining based analysis; type: functional
[8] = test system: SW872; experiment: Anticancer activity against human SW872 cells assessed as cell growth inhibition measured after 72 hrs by DAPI staining based analysis; type: functional
[9] = Anticancer activity against human UM-SCC-12 cells assessed as cell growth inhibition measured after 72 hrs by DAPI staining based analysis; type: functional
[10] = molecular target: Centromere-associated protein E (Homo sapiens, UniProt Q02224); experiment: Inhibition of ATPase activity of C-terminal 6-his-tagged CENP-E (2 to 340 residues)(unknown origin) expressed in Escherichia coli BL21(DE3) in presence of ATP
Chain of Centromere-associated protein E (Q02224 whole entry, the tested form may be a part): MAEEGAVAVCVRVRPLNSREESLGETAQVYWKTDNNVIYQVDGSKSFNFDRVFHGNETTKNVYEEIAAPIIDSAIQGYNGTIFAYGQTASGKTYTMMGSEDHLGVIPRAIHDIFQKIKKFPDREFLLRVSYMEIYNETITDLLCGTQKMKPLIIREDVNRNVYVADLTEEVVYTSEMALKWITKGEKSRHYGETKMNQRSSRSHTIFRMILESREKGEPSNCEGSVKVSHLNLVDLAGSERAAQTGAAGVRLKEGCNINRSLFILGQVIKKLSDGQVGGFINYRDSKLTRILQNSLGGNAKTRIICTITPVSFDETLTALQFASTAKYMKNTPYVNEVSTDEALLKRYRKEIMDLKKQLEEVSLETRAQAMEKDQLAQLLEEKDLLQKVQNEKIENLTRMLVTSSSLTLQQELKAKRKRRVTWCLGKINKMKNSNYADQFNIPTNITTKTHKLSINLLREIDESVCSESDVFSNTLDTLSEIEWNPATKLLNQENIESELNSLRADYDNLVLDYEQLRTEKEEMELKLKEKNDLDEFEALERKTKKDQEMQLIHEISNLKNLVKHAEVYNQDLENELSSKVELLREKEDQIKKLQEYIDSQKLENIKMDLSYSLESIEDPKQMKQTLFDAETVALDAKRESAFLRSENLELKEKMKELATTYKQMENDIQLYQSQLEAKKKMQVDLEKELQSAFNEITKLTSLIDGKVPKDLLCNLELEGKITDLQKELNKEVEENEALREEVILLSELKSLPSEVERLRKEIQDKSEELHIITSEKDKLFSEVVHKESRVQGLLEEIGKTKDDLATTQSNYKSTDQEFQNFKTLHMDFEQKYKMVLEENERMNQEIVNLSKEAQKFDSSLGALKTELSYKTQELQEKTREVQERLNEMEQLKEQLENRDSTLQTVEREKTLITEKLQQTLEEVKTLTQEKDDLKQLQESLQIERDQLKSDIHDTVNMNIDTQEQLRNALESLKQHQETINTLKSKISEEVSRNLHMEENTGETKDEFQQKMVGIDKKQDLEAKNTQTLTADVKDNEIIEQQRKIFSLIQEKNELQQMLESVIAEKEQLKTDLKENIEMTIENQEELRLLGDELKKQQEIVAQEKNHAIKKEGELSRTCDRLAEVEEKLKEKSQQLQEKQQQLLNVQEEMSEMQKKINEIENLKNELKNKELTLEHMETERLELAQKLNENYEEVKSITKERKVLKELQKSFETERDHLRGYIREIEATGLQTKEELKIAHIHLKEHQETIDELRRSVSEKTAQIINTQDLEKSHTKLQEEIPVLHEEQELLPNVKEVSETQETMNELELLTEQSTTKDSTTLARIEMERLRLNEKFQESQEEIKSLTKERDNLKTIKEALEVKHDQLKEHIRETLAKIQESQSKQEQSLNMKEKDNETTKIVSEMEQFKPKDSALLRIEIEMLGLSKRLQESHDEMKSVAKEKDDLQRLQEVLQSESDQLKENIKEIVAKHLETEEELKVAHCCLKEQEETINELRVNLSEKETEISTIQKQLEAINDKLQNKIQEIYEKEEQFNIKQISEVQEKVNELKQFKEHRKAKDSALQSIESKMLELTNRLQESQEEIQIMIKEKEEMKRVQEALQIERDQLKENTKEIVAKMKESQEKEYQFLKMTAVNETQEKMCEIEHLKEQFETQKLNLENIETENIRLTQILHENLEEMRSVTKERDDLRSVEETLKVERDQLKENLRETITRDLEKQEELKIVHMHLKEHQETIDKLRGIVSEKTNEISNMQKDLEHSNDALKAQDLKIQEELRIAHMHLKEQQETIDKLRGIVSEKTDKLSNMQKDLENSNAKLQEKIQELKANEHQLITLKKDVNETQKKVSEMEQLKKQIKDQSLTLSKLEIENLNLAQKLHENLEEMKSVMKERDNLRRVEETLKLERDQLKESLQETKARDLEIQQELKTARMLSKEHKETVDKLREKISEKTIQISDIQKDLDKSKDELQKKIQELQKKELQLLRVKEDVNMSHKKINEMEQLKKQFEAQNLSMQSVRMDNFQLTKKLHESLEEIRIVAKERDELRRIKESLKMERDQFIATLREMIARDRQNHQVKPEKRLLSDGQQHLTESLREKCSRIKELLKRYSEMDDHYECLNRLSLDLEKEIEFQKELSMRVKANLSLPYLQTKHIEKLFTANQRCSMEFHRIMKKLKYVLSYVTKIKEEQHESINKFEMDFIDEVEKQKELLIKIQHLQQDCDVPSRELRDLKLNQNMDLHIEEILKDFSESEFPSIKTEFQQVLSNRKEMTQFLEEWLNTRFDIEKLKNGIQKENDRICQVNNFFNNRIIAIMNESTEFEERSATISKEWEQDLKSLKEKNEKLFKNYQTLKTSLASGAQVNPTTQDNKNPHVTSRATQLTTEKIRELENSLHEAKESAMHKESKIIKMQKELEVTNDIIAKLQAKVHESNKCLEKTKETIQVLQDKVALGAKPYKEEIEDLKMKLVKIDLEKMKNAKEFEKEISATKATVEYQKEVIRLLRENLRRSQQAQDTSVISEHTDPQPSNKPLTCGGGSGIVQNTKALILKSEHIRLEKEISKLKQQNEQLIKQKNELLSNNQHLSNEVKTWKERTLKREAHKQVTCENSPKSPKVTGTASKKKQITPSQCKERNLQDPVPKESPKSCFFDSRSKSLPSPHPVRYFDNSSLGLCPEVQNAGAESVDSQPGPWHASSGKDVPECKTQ

[11] = Anticancer activity against human NCI-H322T cells assessed as cell doubling measured for 72 hrs by DAPI staining based analysis; type: functional
[12] = test system: SW1463; experiment: Anticancer activity against human SW1463 cells assessed as cell doubling measured for 72 hrs by DAPI staining based analysis; type: functional
[13] = test system: RL; experiment: Anticancer activity against human RL cells assessed as cell doubling measured for 72 hrs by DAPI staining based analysis; type: functional
[14] = Anticancer activity against human NL-SCLC3 cells assessed as cell growth inhibition measured after 72 hrs by DAPI staining based analysis; type: functional
[15] = test system: NCI-H520; experiment: Anticancer activity against human NCI-H520 cells assessed as cell growth inhibition measured after 72 hrs by DAPI staining based analysis; type: functional
[16] = test system: ES-2; experiment: Anticancer activity against human ES2 cells assessed as cell doubling measured for 72 hrs by DAPI staining based analysis; type: functional
[17] = test system: NCI-H460; experiment: Antitumor activity against human NCI-H460 cells in xenograft model assessed as tumor growth delay at 125 mg/kg relative to control; type: functional
[18] = Anticancer activity against human SCC-13 cells assessed as cell growth inhibition measured after 72 hrs by DAPI staining based analysis; type: functional
[19] = test system: NCI-H209; experiment: Anticancer activity against human NCI-H209 cells assessed as cell growth inhibition measured after 72 hrs by DAPI staining based analysis; type: functional
[20] = test system: NCI/ADR-RES; experiment: Anticancer activity against human NCI/ADR-RES cells assessed as cell doubling measured for 72 hrs by DAPI staining based analysis; type: functional
[21] = test system: NCI-H460; experiment: Antitumor activity against human NCI-H460 cells in xenograft model assessed as tumor growth delay at 62.5 mg/kg relative to control; type: functional
[22] = test system: DoTc2-4510; experiment: Anticancer activity against human DoTc2-4510 cells assessed as cell doubling measured for 72 hrs by DAPI staining based analysis; type: functional
[23] = test system: NCI-H2052; experiment: Anticancer activity against human NCI-H2052 cells assessed as cell growth inhibition measured after 72 hrs by DAPI staining based analysis; type: functional
[24] = test system: HCC 2998; experiment: Anticancer activity against human HCC 2998 cells assessed as cell growth inhibition measured after 72 hrs by DAPI staining based analysis; type: functional
How it was run: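 Cells seeded, DAPI-stained DNA content of fixed cells read by imaging 24 h after seeding (T0), and again after a further 72 h exposure to a range of drug concentrations (T72). T72 values were normalized to T0. Curve fits gave the concentration producing 50% growth inhibition relative to T0 and Ymax (GI50).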

[25] = test system: SNU-398; experiment: Anticancer activity against human SNU-398 cells assessed as cell doubling measured for 72 hrs by DAPI staining based analysis; type: functional
[26] = Anticancer activity against human BC-2 cells assessed as cell doubling measured for 72 hrs by DAPI staining based analysis; type: functional
[27] = test system: SF-539; experiment: Anticancer activity against human SF-539 cells assessed as cell growth inhibition measured after 72 hrs by DAPI staining based analysis; type: functional
[28] = test system: MX1; experiment: Anticancer activity against human MX1 cells assessed as cell doubling measured for 72 hrs by DAPI staining based analysis; type: functional
[29] = test system: HPAF-II; experiment: Anticancer activity against human HPAF-II cells assessed as cell doubling measured for 72 hrs by DAPI staining based analysis; type: functional
[30] = test system: HCT-15; experiment: Anticancer activity against human HCT-15 cells assessed as cell doubling measured for 72 hrs by DAPI staining based analysis; type: functional
[31] = test system: SNU-423; experiment: Anticancer activity against human SNU-423 cells assessed as cell growth inhibition measured after 72 hrs by DAPI staining based analysis; type: functional
[32] = test system: MX1; experiment: Antitumor activity against human MX1 cells in xenograft model assessed as difference between median time to endpoint time of treated versus control group at 62.5 mg/kg; type: functional
[33] = test system: LNCaP; experiment: Anticancer activity against human LNCaP cells assessed as cell doubling measured for 72 hrs by DAPI staining based analysis; type: functional
[34] = test system: THP-1; experiment: Anticancer activity against human THP-1 cells assessed as cell growth inhibition measured after 72 hrs by DAPI staining based analysis; type: functional
[35] = test system: C-4-II; experiment: Anticancer activity against human C-4-II cells assessed as cell growth inhibition measured after 72 hrs by DAPI staining based analysis; type: functional
How it was run: (§1)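 Cells were seeded, and DNA content at 24 h after seeding (T0) was read by imaging of fixed, DAPI-stained cells. Cells were then exposed to a range of drug concentrations for a further 72 h (T72) and DNA content was read again. T72 values were normalized to T0, and GI50 was taken from curve fits as the concentration giving 50% growth inhibition relative to T0 and Ymax.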

[36] = test system: MCF7; experiment: Antitumor activity against human MCF7 cells in xenograft model assessed as difference between median time to endpoint time of treated versus control group at 62.5 mg/kg; type: functional
[37] = test system: MOLT-16; experiment: Anticancer activity against human MOLT-16 cells assessed as cell doubling measured for 72 hrs by DAPI staining based analysis; type: functional
[38] = test system: BT-20; experiment: Anticancer activity against human BT-20 cells assessed as cell growth inhibition measured after 72 hrs by DAPI staining based analysis; type: functional; how it was run: as §1
[39] = test system: A549; experiment: Antitumor activity against human A549 cells in xenograft model assessed as difference between median time to endpoint time of treated versus control group at 125 mg/kg; type: functional
[40] = test system: SW948; experiment: Anticancer activity against human SW948 cells assessed as cell growth inhibition measured after 72 hrs by DAPI staining based analysis; type: functional
[41] = test system: RPMI-8226; experiment: Anticancer activity against human RPMI-8226 cells assessed as cell growth inhibition measured after 72 hrs by DAPI staining based analysis; type: functional
[42] = test system: RL95-2; experiment: Anticancer activity against human RL95-2 cells assessed as cell doubling measured for 72 hrs by DAPI staining based analysis; type: functional

Structure (SMILES): CC(C)Oc1ccc(C(=O)N[C@H](CNC(=O)CN(C)C)Cc2ccc(-c3cn4cccc([C@H](C)O)c4n3)cc2)cc1Cl [GSK-923295A]
- GI50 [1]: 32 nM
- Activity [2]: 2.44
- Activity [3]: 4.28
- Activity [4]: 2.56
- GI50 [5]: 31 nM
- GI50 [6]: 31 nM
- Activity [7]: 2.28
- GI50 [8]: 37 nM
- GI50 [9]: 33 nM
- pIC50 [10]: 5.68
- Activity [11]: 2.27
- Activity [12]: 1.22
- Activity [13]: 3.17
- GI50 [14]: 31 nM
- GI50 [15]: 34 nM
- Activity [16]: 3.69
- Activity [17]: 210%
- GI50 [18]: 58 nM
- GI50 [19]: 20 nM
- Activity [20]: 2.47
- Activity [21]: 87%
- Activity [22]: 2.17
- GI50 [23]: 44 nM
- GI50 [24]: 29 nM
- Activity [25]: 2.53
- Activity [26]: 1.94
- GI50 [27]: 28 nM
- Activity [28]: 2.99
- Activity [29]: 2.42
- Activity [30]: 4.01
- GI50 [31]: 34 nM
- Time [32]: 1.4 days
- Activity [33]: 1.4
- GI50 [34]: 12 nM
- GI50 [35]: 46 nM
- Time [36]: 5.4 days
- Activity [37]: 4.23
- GI50 [38]: 32 nM
- Time [39]: 25.3 days
- GI50 [40]: 98 nM
- GI50 [41]: 27 nM
- Activity [42]: 2.48
